# Source: ChEMBL document CHEMBL4715736, “Identification of anticancer agents based on the thieno[2,3-b]pyridine and 1H-pyrazole molecular scaffolds” (2016)
# Legend:
# Assay type in all cases: functional
# [1] = tested on: NCI-H322M; experiment: Growth inhibition of human NCI-H322M cells assessed as cell growth at 0.01 uM incubated for 48 hrs by sulforhodamine B assay relative to control; details: read-out: Activity
# [2] = tested on: HCT-116; experiment: Growth inhibition of human HCT-116 cells assessed as cell growth at 0.01 uM incubated for 48 hrs by sulforhodamine B assay relative to control; details: read-out: Activity
# [3] = tested on: SNB-19; experiment: Growth inhibition of human SNB-19 cells assessed as cell growth at 0.01 uM incubated for 48 hrs by sulforhodamine B assay relative to control; details: read-out: Activity
# [4] = tested on: OVCAR-3; experiment: Growth inhibition of human OVCAR-3 cells assessed as cell growth at 0.01 uM incubated for 48 hrs by sulforhodamine B assay relative to control; details: read-out: Activity
# [5] = tested on: 786-0; experiment: Growth inhibition of human 786-0 cells assessed as cell growth at 0.01 uM incubated for 48 hrs by sulforhodamine B assay relative to control; details: read-out: Activity
# Outline: (§1)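 NCI Developmental Therapeutics Program NCI60 panel. Compounds that were active in the 10 µM one-dose screen went on to dose–response testing. Growth at each concentration is expressed relative to untreated control (100%). GI50 (concentration giving 50% of maximal inhibition of proliferation) and TGI (concentration giving total growth inhibition) were derived from the curves.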
# [6] = tested on: PC-3; experiment: Growth inhibition of human PC-3 cells assessed as cell growth at 0.01 uM incubated for 48 hrs by sulforhodamine B assay relative to control; details: read-out: Activity
# [7] = tested on: MCF7; experiment: Growth inhibition of human MCF7 cells assessed as cell growth at 0.01 uM incubated for 48 hrs by sulforhodamine B assay relative to control; details: read-out: Activity
# [8] = tested on: Hs-578T; experiment: Growth inhibition of human Hs-578T cells assessed as cell growth at 0.01 uM incubated for 48 hrs by sulforhodamine B assay relative to control; details: read-out: Activity
# [9] = tested on: SN12C; experiment: Growth inhibition of human SN12C cells assessed as cell growth at 0.1 uM incubated for 48 hrs by sulforhodamine B assay relative to control; details: read-out: Activity
# [10] = tested on: MDA-MB-231; experiment: Growth inhibition of human MDA-MB-231 cells assessed as cell growth at 0.1 uM incubated for 48 hrs by sulforhodamine B assay relative to control; details: read-out: Activity
# [11] = tested on: NCI-H522; experiment: Growth inhibition of human NCI-H522 cells assessed as cell growth at 1 uM incubated for 48 hrs by sulforhodamine B assay relative to control; details: read-out: Activity
# [12] = tested on: KM12; experiment: Growth inhibition of human KM12 cells assessed as cell growth at 1 uM incubated for 48 hrs by sulforhodamine B assay relative to control; details: read-out: Activity
# [13] = tested on: SW-620; experiment: Growth inhibition of human SW-620 cells assessed as cell growth at 1 uM incubated for 48 hrs by sulforhodamine B assay relative to control; details: read-out: Activity
# [14] = tested on: SF-268; experiment: Growth inhibition of human SF-268 cells assessed as cell growth at 1 uM incubated for 48 hrs by sulforhodamine B assay relative to control; details: read-out: Activity
# [15] = tested on: SK-MEL-5; experiment: Growth inhibition of human SK-MEL-5 cells assessed as cell growth at 1 uM incubated for 48 hrs by sulforhodamine B assay relative to control; details: read-out: Activity
# [16] = tested on: UACC-257; experiment: Growth inhibition of human UACC-257 cells assessed as cell growth at 1 uM incubated for 48 hrs by sulforhodamine B assay relative to control; details: read-out: Activity
# [17] = tested on: OVCAR-4; experiment: Growth inhibition of human OVCAR-4 cells assessed as cell growth at 1 uM incubated for 48 hrs by sulforhodamine B assay relative to control; details: read-out: Activity
# [18] = tested on: OVCAR-5; experiment: Growth inhibition of human OVCAR-5 cells assessed as cell growth at 1 uM incubated for 48 hrs by sulforhodamine B assay relative to control; details: read-out: Activity
# [19] = tested on: OVCAR-8; experiment: Growth inhibition of human OVCAR-8 cells assessed as cell growth at 1 uM incubated for 48 hrs by sulforhodamine B assay relative to control; details: read-out: Activity
# [20] = tested on: SN12C; experiment: Growth inhibition of human SN12C cells assessed as cell growth at 1 uM incubated for 48 hrs by sulforhodamine B assay relative to control; details: read-out: Activity
# [21] = tested on: MCF7; experiment: Growth inhibition of human MCF7 cells assessed as cell growth at 1 uM incubated for 48 hrs by sulforhodamine B assay relative to control; details: read-out: Activity
# [22] = tested on: T47D; experiment: Growth inhibition of human T47D cells assessed as cell growth at 1 uM incubated for 48 hrs by sulforhodamine B assay relative to control; details: read-out: Activity
# [23] = tested on: MOLT-4; experiment: Growth inhibition of human MOLT-4 cells assessed as cell growth at 100 uM incubated for 48 hrs by sulforhodamine B assay relative to control; details: read-out: Activity
# [24] = tested on: LOX IMVI; experiment: Growth inhibition of human LOX IMVI cells assessed as cell growth at 100 uM incubated for 48 hrs by sulforhodamine B assay relative to control; details: read-out: Activity
# [25] = tested on: IGROV-1; experiment: Growth inhibition of human IGROV-1 cells assessed as cell growth at 100 uM incubated for 48 hrs by sulforhodamine B assay relative to control; details: read-out: Activity
# [26] = tested on: PC-3; experiment: Growth inhibition of human PC-3 cells assessed as cell growth at 100 uM incubated for 48 hrs by sulforhodamine B assay relative to control; details: read-out: Activity
# [27] = tested on: DU-145; experiment: Growth inhibition of human DU-145 cells assessed as cell growth at 100 uM incubated for 48 hrs by sulforhodamine B assay relative to control; details: read-out: Activity; outline: as §1
# [28] = tested on: MDA-MB-468; experiment: Growth inhibition of human MDA-MB-468 cells assessed as cell growth at 100 uM incubated for 48 hrs by sulforhodamine B assay relative to control; details: read-out: Activity
# [29] = tested on: HOP-62; experiment: Growth inhibition of human HOP-62 cells incubated for 48 hrs by sulforhodamine B assay
# Outline: (§2)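 NCI60 panel at the NCI Developmental Therapeutics Program. Only compounds active in the 10 µM screen went to dose-response testing. GI50, the concentration giving 50% of maximal inhibition of proliferation, and TGI, the concentration giving total growth inhibition, were derived from the dose-response curves.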
# [30] = tested on: NCI-H460; experiment: Growth inhibition of human NCI-H460 cells incubated for 48 hrs by sulforhodamine B assay; outline: as §2
# [31] = tested on: SF-295; experiment: Growth inhibition of human SF-295 cells incubated for 48 hrs by sulforhodamine B assay
# Outline: (§3)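 NCI DTP 60-line human tumour panel. Dose-response curves were run only for ligands active in the initial 10 µM screen. GI50 (concentration giving 50% of maximal inhibition of proliferation) and TGI (concentration giving total growth inhibition) were derived from these curves.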
# [32] = tested on: SK-MEL-5; experiment: Growth inhibition of human SK-MEL-5 cells incubated for 48 hrs by sulforhodamine B assay; outline: as §3
# [33] = tested on: IGROV-1; experiment: Growth inhibition of human IGROV-1 cells incubated for 48 hrs by sulforhodamine B assay; outline: as §2
# [34] = tested on: SK-OV-3; experiment: Growth inhibition of human SK-OV-3 cells incubated for 48 hrs by sulforhodamine B assay; details: for CC50: read-out: LC50 (the source's name); outline: as §3
# [35] = tested on: HOP-62; experiment: Growth inhibition of human HOP-62 cells assessed as cell growth at 0.1 uM incubated for 48 hrs by sulforhodamine B assay relative to control; details: read-out: Activity
smiles,measurement,setting,value
Cc1cc(C)c(NC(=O)c2sc3nc4c(cc3c2N)CN(Cc2ccccc2)CC4)c(C)c1,growth at 0.01 µM,[1],96%
same,growth at 0.01 µM,[2],93%
same,growth at 0.01 µM,[3],98%
same,growth at 0.01 µM,[4],104%
same,growth at 0.01 µM,[5],91%
same,growth at 0.01 µM,[6],94%
same,growth at 0.01 µM,[7],86%
same,growth at 0.01 µM,[8],84%
same,growth at 0.1 µM,[9],101%
same,growth at 0.1 µM,[10],101%
same,growth at 1 µM,[11],66%
same,growth at 1 µM,[12],87%
same,growth at 1 µM,[13],76%
same,growth at 1 µM,[14],92%
same,growth at 1 µM,[15],59%
same,growth at 1 µM,[16],80%
same,growth at 1 µM,[17],77%
same,growth at 1 µM,[18],97%
same,growth at 1 µM,[19],91%
same,growth at 1 µM,[20],92%
same,growth at 1 µM,[21],61%
same,growth at 1 µM,[22],77%
same,growth at 100 µM,[23],10%
same,growth at 100 µM,[24],-83%
same,growth at 100 µM,[25],5%
same,growth at 100 µM,[26],15%
same,growth at 100 µM,[27],-5%
same,growth at 100 µM,[28],-1%
same,GI50,[29],7.73 µM
same,LC50,[29],> 100 µM
same,TGI,[29],> 100 µM
same,GI50,[30],3.29 µM
same,LC50,[30],> 100 µM
same,TGI,[30],16.3 µM
same,GI50,[31],1.89 µM
same,LC50 (concentration killing 50% of cells),[31],> 100 µM
same,TGI,[31],64.7 µM
same,GI50,[32],1.47 µM
same,LC50,[32],> 100 µM
same,TGI,[32],11.5 µM
same,GI50,[33],6.54 µM
same,LC50,[33],> 100 µM
same,TGI,[33],> 100 µM
same,GI50,[34],5.35 µM
same,TGI,[34],> 100 µM
same,CC50,[34],> 100 µM
Cc1cccc(NC(=O)c2sc3nc4c(cc3c2N)C(=O)CCC4)c1,growth at 0.01 µM,[1],97%
same,growth at 0.01 µM,[2],93%
same,growth at 0.01 µM,[3],94%
same,growth at 0.01 µM,[4],98%
same,growth at 0.01 µM,[5],88%
same,growth at 0.01 µM,[6],95%
same,growth at 0.01 µM,[7],86%
same,growth at 0.01 µM,[8],88%
same,growth at 0.1 µM,[35],69%
same,growth at 0.1 µM,[9],87%
same,growth at 0.1 µM,[10],76%
same,growth at 1 µM,[11],-35%
same,growth at 1 µM,[12],19%
same,growth at 1 µM,[13],19%
same,growth at 1 µM,[14],54%
same,growth at 1 µM,[15],16%
same,growth at 1 µM,[16],53%
same,growth at 1 µM,[17],44%
same,growth at 1 µM,[18],44%
same,growth at 1 µM,[19],47%
same,growth at 1 µM,[20],42%
same,growth at 1 µM,[21],18%
same,growth at 1 µM,[22],29%
same,growth at 100 µM,[23],6%
same,growth at 100 µM,[24],-75%
same,growth at 100 µM,[25],-4%
same,growth at 100 µM,[26],-26%
same,growth at 100 µM,[27],-34%
same,growth at 100 µM,[28],5%
same,GI50,[29],0.331 µM
same,LC50,[29],> 100 µM
same,TGI,[29],≥ 100 µM
same,GI50,[30],0.286 µM
same,LC50,[30],> 100 µM
same,TGI,[30],≥ 100 µM
same,GI50,[31],0.175 µM
same,LC50 (concentration killing 50% of cells),[31],> 100 µM
same,TGI,[31],≥ 100 µM
same,GI50,[32],0.169 µM
same,LC50,[32],> 100 µM
same,TGI,[32],≥ 100 µM
same,GI50,[33],0.662 µM
same,LC50,[33],> 100 µM
same,TGI,[33],≥ 100 µM
same,GI50,[34],0.251 µM
same,TGI,[34],> 100 µM
same,CC50,[34],> 100 µM
